# STAT3 blocker: reduces IL-6 driven STAT3 reporter signal; U3A cells, IL-6 STAT3-luciferase reporter, luminescence; host cell line lacks STAT1; inhibition, % at 5.5 µM; hit rate 0.89% among 190,000; AID 862;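 active = inhibition above the mean inhibition across all screened compounds plus 3 SD, cut at about 44% in these data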;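 note: 0% = DMSO only wells and 100% = 100 µM nifuroxazide control wells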
# STAT3 activator: activators of IL-6 induced STAT3 signaling; activation (% of control), % at 5.6 µM; hit rate 0.91% among 190,000; AID 871; U3A cells, IL-6 STAT3-luciferase reporter, luminescence; 100% = signal with IL-6 EC80 alone;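 active = activation above the screen-wide mean of compound activation plus 3 SD, cut at about 130% in these data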;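 note: 0% = background luminescence of wells with medium and substrate only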
#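 Test system: STAT3-luciferase reporter U3A cells; Detection: reporter luminescence signal; Times: 1 h compound pre-exposure, 6 h IL-6 stimulation, 37 °C; Benchmarks: IL-6-only high control; Also added: IL-6 stimulus at 33 ng/mL final.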
# NF-kB neuron act: compounds increasing NF-kB expression in human neuronal cells; fold change at 12.5 µM; NF-kB reporter expression; hits give high values; hit rate 1.6% among 190,000; in the data active = fold change above about 3.3
# APP 5'UTR act: APP 5'UTR luciferase reporter activation; AID 1276; SH-SY5Y APP 5'UTR luciferase reporter, luminescence; zero percent = DMSO vehicle wells; hit rate 1% among 190,000; activation, % at 2 µM;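 active = activation above a set limit, based on mean plus 3 SD of controls, cut at about 140% in these data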
# STAT1 act: STAT1 signaling activation. AID 932. NIH 3T3 STAT1-luciferase reporter, IFN-gamma, luminescence; 100% = IFN-gamma alone, no compound. hit rate 2.6% among 200,000. activation (% of control), % at 5.5 µM;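 active = activation above the screen-wide mean activation plus 3 SD, cut at about 130% in these data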;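 note: raw ratio to IFN-gamma control signal so 100% means no change and 0% no light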
# STAT1 inh: STAT1 signaling inhibition; AID 920; NIH 3T3 STAT1-luciferase reporter, IFN-gamma, luminescence; inhibition, % at 5.5 µM; hit rate 0.35% among 200,000;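 active = inhibition above a set limit, the mean inhibition across all tested compounds plus 3 SD, cut at about 34% in these data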;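 note: 0% = IFN-gamma with DMSO and 100% = IFN-gamma with 300 µM nifuroxazide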
# * marks the source's active call; other numbers are inactive results; / = no result given. Compounds with a hit are over-represented: about 4.9% of the library has one in this group of screens.
SMILES,STAT3 blocker,STAT3 activator,NF-kB neuron act,APP 5'UTR act,STAT1 act,STAT1 inh
Fc1ccccc1CSc1nnc(-c2cccs2)o1,-5,106,4.1*,119,146*,-52
C/C(=N\NC(=O)c1ccoc1C)c1cccnc1,-2,102,12*,152*,143*,-48
Cc1c(Cl)ccc2c(C(=O)NCCN3CCCCC3)cc(-c3ccccn3)nc12,-42,134*,0.98,13,116,-20
Cc1ccc(SCCC(=O)NCCSCc2ccccc2C)cc1,-2,102,1.1,-21,104,-5
Cc1ccc(S(=O)(=O)Nc2n[nH]nc2C(=O)NC2CCCCC2)cc1,13,99,1.7,-2,98,2
O=C(CSc1nc(-c2ccccc2)ns1)N1CCOCC1,18,94,3,116,142*,-47
CC(C)(C)c1ccc(/C=N/Nc2cccc(C(=O)O)c2)cc1,46*,64,6.9*,85,66,38*
O=C(COc1ccc2oc(-c3ccco3)cc(=O)c2c1)N1CCCCC1,12,97,1.2,4,105,-8
CCc1ccc(/C=N/NC(=O)c2cc(-c3ccccc3OC)nc3ccccc23)s1,-29,122,0.6,/,99,1
COC(=O)c1ccccc1NC(=O)C(C)Oc1ccccc1 (centres undefined),7,98,0.97,-10,95,5
Cc1nc2ccccc2c2c1C(=O)N(c1cccc(C(=O)O)c1)C2=O,-6,109,1.1,17,97,0
O=C(c1cccs1)N(C(=O)c1cccs1)c1ccc(Br)cn1,8,94,4*,102,134*,-37
CC(=O)c1cn(CC(=O)NCc2cccnc2)c2ccccc12,10,94,1.1,-8,93,7
CC(C)=C1C2CCC1C1C(=O)N(c3nc(-c4ccccc4)c(C)s3)C(=O)C21 (centres undefined),-1,98,1.1,1,100,0
N#C/C(=N\Nc1ccccc1)C(=N)N1CCCCC1,-6,108,4.5*,112,129*,-32
C=CCNC(=S)N/N=C(\C)c1ccccn1,-6,111,0.17,-93,136*,-39
CC1=NN(c2ccc(F)cc2)C(=O)C1C(c1cccc(O)c1)c1c(C)[nH]n(-c2ccc(F)cc2)c1=O (centres undefined),-56,153*,1.1,-12,98,3
O=C(O)c1cccc(N/N=C/c2ccc(-c3ccccc3)cc2)c1,48*,62,16*,68,55,47*
Cc1ccccc1N=C1NC(=O)CS1,9,98,1.1,-8,98,2
O=c1/c(=C/c2ccc(O)cc2)sc2n1CCCN=2,-15,113,2,82,139*,-44
O=C(c1cc(-c2ccccc2)nc2ccccc12)N1CCc2ccccc2C1,-9,106,0.86,16,96,4
COc1ccc(-n2nc([N+](=O)[O-])c(=NCc3ccco3)n2O)cc1,3,100,2.2,73,143*,-48
O=C(COc1ccc2c(c1)CCC2)N1CCc2ccccc21,3,106,2.7,93,134*,-37
N#CC(c1ccc(Cl)cc1)c1ccc2c(C(F)(F)F)cc(C(F)(F)F)nc2n1 (centres undefined),87*,29,1.3,4,31,75*
O=C1NCCN(Cc2ccoc2)C1CC(=O)N(Cc1ccccc1)CC1CCC1 (centres undefined),-3,107,/,0,97,1
SMILES,STAT3 blocker,STAT3 activator,NF-kB neuron act,APP 5'UTR act,STAT1 act,STAT1 inh
CCCOC(=O)c1ccc(NC(=O)CC(C)(C)C)cc1,-9,112,5.5*,122,144*,-50
O=C1CCC(=O)N1c1ccc(-c2nc3ccccc3s2)cc1,86*,26,1.8,107,37,68*
Cc1nn(-c2cccc(C(F)(F)F)c2)c(Cl)c1/C=N/Nc1cccc(C(=O)O)c1,18,85,8*,159*,106,-6
CC(=O)Nc1cc(C(=O)OCC(=O)c2ccc(C)cc2)ccc1C,-29,122,3.9*,17,143*,-46
CCCCc1c(CCC)c(=N)c2ccccc2n1C,22,85,0.66,-7,71,32
Cc1ccc(CNC(=O)C2CCC(=O)N2CCc2ccccc2)cc1 (centres undefined),4,99,1.2,-11,101,-1
C=CCn1c(SCc2c(C)noc2C)nc2cc(C(=O)O)ccc2c1=O,13,92,2.8,-3,102,-2
CCCC(=O)Nc1ccc(C(=O)Nc2ccc([N+](=O)[O-])cc2OC)cc1,25,83,0.92,-7,101,-4
CC[n+]1c(/C=C2/C=C(C)CC(C)C2)sc2ccccc21 (centres undefined),19,86,0.81,-9,71,29
CCC(C)c1ccccc1NC(=O)COC(=O)c1ccc2c(c1)S(=O)(=O)c1ccccc1C2=O (centres undefined),16,90,0.75,-5,105,-5
Cc1oncc1-c1csc(-c2ccccc2)n1,12,93,2.3,56,137*,-40
Cc1ccc(NS(=O)(=O)c2ccc3[nH]c(=O)[nH]c3c2)c(C)c1,9,94,0.98,8,97,4
CN1CCN(CC(=O)N(C)c2nc(-c3ccccc3)cs2)CC1,-9,111,1.4,106,134*,-36
CC1=C(C)/C(=N\OS(=O)(=O)c2ccc(C)cc2)C=CC1=O,-10,112,1.9,-90,99,2
O=C(Oc1ccc(-c2cnc3ccccc3n2)cc1)c1ccc(Br)o1,7,98,2.9,113,135*,-38
O=C(N/N=C/C(Br)=C/c1ccccc1)c1n[nH]c2c1CCC2,-35,137*,8*,/,146*,-50
Cc1cc2nc(-c3ccc(SCc4ccccn4)nc3)[nH]c2cc1C,22,85,2,49,135*,-35
COc1ccc(S(=O)(=O)N(C)CC(=O)NCCC2=CCCCC2)cc1C,16,88,0.88,0,103,-3
Cc1cc(C)c(C)c(N=Nc2nc3ccccc3n2C)c1C,21,83,1.5,56,107,-8
Cc1nc2ccccc2n1CC(=O)OCC(=O)NCc1ccccc1,4,101,1.1,12,97,2
Cc1ccc(NC(=O)c2cc3nc(C)cc(C)n3n2)cc1,16,88,4.2*,146*,142*,-46
COc1ccccc1N1CCN(C(=O)COc2ccc(S(=O)(=O)NC(C)(C)C)cc2)CC1,25,82,/,-1,89,10
Oc1ccc(Br)cc1/C=N/N1CCCCC1,7,92,4*,54,110,-11
CCC(CC)NC(=O)c1cc([N+](=O)[O-])ccc1N1CCOCC1,1,98,0.97,1,102,-2
Cc1cc(SCC(=O)Nc2cccc(S(=O)(=O)NC3=NCCCCC3)c2)c(C)cc1Br,7,102,3.4*,14,100,0
COc1ccc(-c2cn3c(C)c(C(=O)N4CCCc5ccccc54)sc3n2)cc1,24,85,/,3,99,1
CCCNC(=O)C(C)n1c2ccccc2c2nc(=O)cc(C)n21 (centres undefined),9,100,1,3,96,5
